# High-throughput results as filed in PubChem BioAssay.
# This is a sample that favours compounds with a hit; in the whole collection about 4.5% have one here.
# TAAR1 ag = human TAAR1 agonism. Q96RJ0. CHO RD-HGA16 TAAR1, Fluo-8 calcium fluorescence; vehicle wells 0%, saturating PEA agonist 100%. activation, % at 3 µM. 360,000 tested, 0.99% active. AID 624467;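 active means activation above the mean activation of all test compounds in the run plus 3 SD, cut at about 38% in these data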
#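 System: CHO-derived RD-HGA16 cells with stable Gα16 and human TAAR1 / Times: 17-24 h plating, Fluo-8 75 min 37 °C, 30 min RT / Technique: calcium-sensitive Fluo-8 signal, excitation 470-495, emission 515-575 nm / Measure: % activation relative to PEA EC100 response / Benchmarks: DMSO and PEA EC100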
# TAAR1 antag = antagonists of human TAAR1; Q96RJ0; CHO RD-HGA16 TAAR1, Fluo-8 calcium fluorescence, antagonist; inhibition, % at 3 µM; 360,000 tested, 1.5% active; AID 624466;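 active means inhibition above a per-plate cutoff, the mean inhibition of test compounds on that plate plus 3 SD, cut at about 49% in these data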;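 further: 0% = DMSO plus EC80 beta-PEA response and 100% = DMSO alone without agonist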
#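 System: RD-HGA16 CHO cells with stable hTAAR1 and Gα16 | Probe or stimulus: EC80 β-phenethylamine stimulus | Dosing: 3 µM, single point | Times: Dye loading 75 min at 37 °C, then 30 min room temperature | Measured by: Fluo-8 calcium-sensitive fluorescence | Read-out basis: % inhibition of agonist calcium response | Replicates: n of 1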
# OX1R antag-1 = human HCRTR1 antagonism; O43613; CHO/OX1R cells, Fluo-8 calcium fluorescence, orexin A; inhibition, % at 5 µM; 330,000 tested, 0.43% active; AID 434989;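 active means inhibition above its plate's threshold, mean inhibition of all tested compounds on the plate plus 3 SD, cut at about 37% in these data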;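 further: 0% = orexin A challenge wells and 100% = SB-334867-A antagonist wells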
# Target sequence (O43613 whole entry, looked up): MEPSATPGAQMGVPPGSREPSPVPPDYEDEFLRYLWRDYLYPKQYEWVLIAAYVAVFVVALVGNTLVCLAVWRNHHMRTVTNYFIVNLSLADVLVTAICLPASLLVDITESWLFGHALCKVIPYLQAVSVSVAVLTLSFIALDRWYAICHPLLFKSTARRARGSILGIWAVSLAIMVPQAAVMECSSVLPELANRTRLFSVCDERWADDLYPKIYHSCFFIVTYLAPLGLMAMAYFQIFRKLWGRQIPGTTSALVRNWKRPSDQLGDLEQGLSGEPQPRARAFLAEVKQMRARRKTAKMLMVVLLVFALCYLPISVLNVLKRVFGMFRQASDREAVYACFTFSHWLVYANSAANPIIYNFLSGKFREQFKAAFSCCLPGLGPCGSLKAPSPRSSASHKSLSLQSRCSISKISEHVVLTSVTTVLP
# CHO parental Ca = counter-screen for OX1R antagonists: effect in parental CHO cells | parental CHO-K1, ATP-induced calcium, Fluo-8 fluorescence | inhibition, % at 5.6 µM | 330,000 tested, 0.63% active;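 active means inhibition above that plate's mean sample inhibition plus 3 SD, cut at about 26% in these data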;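 further: 0% = ATP-challenged DMSO wells and 100% = DMSO wells without ATP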
#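 Measured by: calcium-sensitive Fluo-8 fluorescence / Test system: CHO parental line / Controls: ATP-challenged DMSO wells low, unchallenged DMSO wells high / Measure: % inhibition / Compound: single nominal dose of 5.6 µM per compound / Replicates: single well per compound, no replicates / Reagent: ATP as calcium-mobilizing challenge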
# OX1R antag-2 = blocks the human orexin 1 receptor | OX1R-expressing cells, FRET antagonist read-out | 330,000 tested, 1.8% active | inhibition, % at 6.6 µM | AID 485270 | O43613; in the data active means inhibition mostly above about 38%, no sharp cut-off; inactive means mostly below about 40%;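 further: 0% = agonist challenge alone and 100% = reference antagonist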
# GPR7 antag = blocks human GPR7 receptor signaling. AID 1861. GPR7-expressing cells, fluorescence antagonist assay. 290,000 tested, 1.1% active. P48145. inhibition, % at 4.4 µM; in the data active means inhibition above about 16%, passing the limit was not always enough;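 further: cells stimulated with the agonist NPW; 0% = agonist with vehicle and 100% = vehicle without agonist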
# Numbers without * were called inactive; x = no result shown.
SMILES,TAAR1 ag,TAAR1 antag,OX1R antag-1,CHO parental Ca,OX1R antag-2,GPR7 antag
O=S(=O)(NCCc1cn2ccccc2n1)c1ccc2c(c1)OCCO2,1,-21,-19,-2,0,-4
O=C(NCc1ccccc1)[C@@H]1CCCN1C(=O)[C@H]1CCCN1C(=O)c1ccccc1F,2,-12,x,x,x,x
O=C(C1CCCN(S(=O)(=O)c2cccc3cccnc23)C1)N1CCc2ccccc21 (configuration not stated),6,44,10,2,70*,-6
COc1cc(S(=O)(=O)NCc2ccncc2)ccc1Br,2,5,11,31*,8,3
CCCCCCNC(=O)C(C#N)c1nc2ccccc2nc1N1CCCC1 (configuration not stated),4,51*,-11,22,24,-12
O=C1OC(c2ccc3c(c2)OCO3)N(C(=O)c2ccc(Cl)c(Cl)c2)c2ccccc21 (configuration not stated),7,19,-1,2,76*,2
Cc1ccc(NC(=O)Cn2nc(C)c3ccccc3c2=O)cc1F,5,3,-28,-20,27,19*
O=C(COc1ccc([N+](=O)[O-])cc1)N(Cc1ccccc1)Cc1ccccc1,0,14,-14,-8,35,31*
O=C(Nc1ccc2c(c1)OCO2)c1cnn2c1NC(c1ccco1)CC2C(F)(F)F (configuration not stated),7,-2,-18,47*,15,-9
COC(=O)Nc1sc2c(c1C(=O)NCc1ccco1)CCC2,8,-3,-28,-25,5,-2
Cc1ccc(CNC(=O)[C@@H](Cc2ccccc2)NC(=O)[C@H]2O[C@@H](n3ccc(N)nc3=O)[C@H](O)[C@@H]2O)o1,1,-3,x,x,x,x
O=C(CCC(=O)Nc1ccc(Br)cc1)N/N=C/c1ccccc1O,38*,47,-17,-22,11,8
CC(=O)c1sc(Nc2ccccn2)nc1C,17,-7,7,-4,73*,5
COC(=O)c1cc2c(c3c4ccccc4n(S(=O)(=O)c4ccc(C)cc4)c13)C(=O)N(CC(C)C)C2,-2,-45,x,x,x,x
C[C@H](CO)N1C[C@H](C)[C@@H](CN(C)C(=O)Nc2cccc(Oc3ccccn3)c2)OCc2cn(nn2)CCCC1=O,2,11,x,x,x,x
COc1ccc(C(=O)NCC2CCN(C(=O)C(=O)c3cc4ccccc4o3)CC2)cc1,-1,16,x,x,x,x
Nc1nnc(SCC(=O)OCC(=O)Nc2ccc(Br)cc2)s1,44*,1,9,2,12,-4
Cc1ccc([C@H]2C[C@]34CN(Cc5ccccc5)S(=O)(=O)[C@H]3C[C@H]2O4)cc1,0,1,x,x,x,x
CC(=O)OC1CCC2(C)C(COc3ccc4ccc(=O)oc4c3)C(C)(O)CCC2C1(C)C (configuration not stated),16,56*,-13,-13,28,11
Cc1ccc(Nc2ccc([N+](=O)[O-])cn2)cc1Cl,0,54*,x,x,x,0
Cc1ccccc1OCC(=O)N(Cc1nnc(-c2ccc(Cl)cc2)o1)C(C)C,1,4,9,-38,39*,x
O=C(COC(=O)C1c2ccccc2Oc2ccccc21)Nc1ccc2c(c1)OCO2,14,17,4,-7,19,-8
O=S(=O)(c1ccccc1)N1CCCc2nc(-c3ccc(F)cc3)ccc21,5,37,x,x,x,x
CS(=O)(=O)c1cccc(OCCCN2CCC(C(O)(c3ccccc3)c3ccccc3)CC2)c1,15,11,x,x,x,x
COC(=O)Cc1nnn2c1[C@@H](C)[C@@H](c1ccccc1Br)O[C@@H](C)C2,9,-4,x,x,x,x
SMILES,TAAR1 ag,TAAR1 antag,OX1R antag-1,CHO parental Ca,OX1R antag-2,GPR7 antag
COc1cc2c3c(c1)C(C)CC(C)(C)N3C(=O)C2=O (configuration not stated),-1,-45,-77,0,44*,14
CS(=O)(=O)c1ccc(S(=O)(=O)N2CCN(C(=O)C(O)c3ccccc3)CC2)cc1 (configuration not stated),1,9,x,x,x,x
Cc1ccc(-c2nn(-c3ccccc3)cc2/C=C/C(=O)OCC(=O)NC2CC2)o1,17,33,77*,83*,46,0
CCOC(=O)c1sc(NC(=O)CCN2C(=O)C3CCCCC3C2=O)cc1C (configuration not stated),6,49*,-30,-26,9,x
O=C(Nc1cccc2ccccc12)c1ccc(Br)o1,3,3,x,x,x,5
CCN(CC)c1ccc2c(c1)CCCN2,x,x,-22,-4,85*,-5
Cc1sc2ncnc(N3CCN(S(=O)(=O)c4ccc(Br)cc4)CC3)c2c1C,1,2,-23,-19,21,-15
CC(C)c1c(C(=O)N/N=C/C=C/c2ccccc2)nnn1-c1nonc1N,42*,34,-15,-8,-1,6
COC(=O)c1ccc2[nH]c3cccc(/C(=C/c4ccccc4)c4ccccc4)c3c2c1,11,-9,-13,-9,17,-18
COc1cc(/C=C/C(=O)NC(=O)c2ccccc2O)ccc1OC(C)=O,1,14,4,-13,66*,-13
Cc1ccc(C(=O)NCC(c2ccco2)N2CCc3ccccc3C2)cc1 (configuration not stated),40*,-11,-15,-8,23,x
COC(=O)[C@@]12C[C@@H](CC(=O)N3CCC(c4ccccc4)CC3)C(=O)N(Cc3ccco3)C1=CCC(C)(C)C2,-2,-30,x,x,x,x
O=C(CNC(=O)N1CC(=O)Nc2ccccc21)Nc1ccc(Cl)cc1Cl,2,-15,x,x,x,x
Cc1ccc2sc(N(CCCN(C)C)C(=O)c3nc4ccccc4s3)nc2c1C,15,-14,-18,-7,14,2
Nc1[nH]c(C(=O)c2ccccc2)c(-c2ccc(Br)cc2)c1C(=O)c1ccc(Br)cc1,3,-14,x,x,x,x
Brc1ccc(OCc2ccccc2)c(CNCc2ccncc2)c1,14,70*,-18,-11,18,5
O=[N+]([O-])c1nn(-c2ccc3c(c2)OCCO3)n(O)c1=NCCCO,7,-3,-19,5,74*,3
